pIC50: −log10 of the molar value. Calls of active or inactive are those of the source. The rule behind the calls is not given here.
Experiments:
[1] = test system: Rattus norvegicus; assay: Induction of uterotrophic activity in Sprague-Dawley rat assessed as increase in uterine weight at 2 mg/kg, sc administered for 3 days and measured after 24 hrs of last dosing by hematoxylin eosin staining based imaging analysis; assay type: functional, organism-based
Outline: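 Female Sprague Dawley rats, 12 days old, were housed with foster dams (6 per dam) and acclimated for one week. From day 19 they received 3 daily doses of 2 mg/kg s.c. in peanut oil. Animals were killed 24 h after the last dose, and uteri were excised, trimmed of fat and mesentery, and weighed. Half of each uterus was fixed in 4% paraformaldehyde, paraffin embedded and stained with H&E.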

[2] = test system: MCF7:TAM1; assay: Cytotoxicity against human MCF7:TAM1 3D spheroid cells assessed as reduction in tumor cell viability at 10 nM incubated for 14 days by celltiter-glo 3D cell viability assay
[3] = Drug concentration in C57BL/6 mouse brain at 5 mg, sc measured after 0.5 hrs by LC/MS-MS analysis; assay type: ADME, organism-based; settings: read-out: Drug uptake
Outline: (§1)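 PK screen in female C57BL/6 mice (N = 3 per time point) given 5 mg s.c. single dose; mice perfused, plasma and brain collected postmortem at 0.5 and 2 h; analyte quantified by LC-MS/MS in MRM mode against standard curves prepared in the matching matrix with a common internal standard; mean and s.d. reported.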

[4] = species: Homo sapiens; assay: Cytotoxicity against human MCF7:WS8 3D spheroid cells assessed as reduction in tumor cell viability at 10 nM incubated for 14 days by celltiter-glo 3D cell viability assay
[5] = Antiproliferative activity against human MCF7:5C cells assessed as reduction in cell viability incubated for 7 days by Hoechst 33258 dye based assay relative to control; assay type: functional; settings: 168 h
Outline: (§2)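 Cells were seeded at 5000 per well; MCF7:WS8 had been estrogen-stripped for 2 days first. Compounds were serially diluted in DMSO, with 0.01% DMSO as vehicle. The medium was removed on day 5 (MCF7:WS8) or day 7 (MCF7:5C), and cells were lysed by freezing at −80 °C overnight. DNA was measured by Hoechst 33258 fluorescence. Maximum efficacy was normalized to vehicle (0%) and no cells (100%); at least three biological replicates.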

[6] = species: Homo sapiens; assay: Cytotoxicity against human MCF7:WS8 3D spheroid cells assessed as reduction in tumor spheroid size at 10 nM incubated for 14 days
[7] = Antiproliferative activity against human MCF7:WS8 cells assessed as reduction in cell viability incubated for 5 days by Hoechst 33258 dye based assay; assay type: functional; settings: MCF7:WS8, 120 h; outline: as §2
[8] = Plasma concentration in C57BL/6 mouse at 5 mg, sc measured after 0.5 hrs by LC/MS-MS analysis; assay type: ADME, organism-based; outline: as §1
[9] = test system: T47D; assay: Cytotoxicity against human T47D 3D spheroid cells harboring D538G mutant assessed as reduction in tumor cell viability at 10 nM incubated for 14 days by celltiter-glo 3D cell viability assay
[10] = Antiproliferative activity against human MCF7:WS8 cells assessed as reduction in cell viability incubated for 5 days by Hoechst 33258 dye based assay relative to control; assay type: functional; settings: MCF7:WS8, 120 h; outline: as §2
[11] = Plasma concentration in C57BL/6 mouse at 5 mg, sc measured after 2 hrs by LC/MS-MS analysis; assay type: ADME, organism-based; outline: as §1
[12] = test system: T47D; assay: Cytotoxicity against human T47D 3D spheroid cells harboring Y537S mutant assessed as reduction in tumor cell viability at 10 nM incubated for 14 days by celltiter-glo 3D cell viability assay
[13] = Drug concentration in C57BL/6 mouse brain at 5 mg, sc measured after 2 hrs by LC/MS-MS analysis; assay type: ADME, organism-based; settings: read-out: Drug uptake; outline: as §1
[14] = test system: T47D; assay: Cytotoxicity against human T47D 3D spheroid cells assessed as reduction in tumor cell viability at 10 nM incubated for 14 days by celltiter-glo 3D cell viability assay
[15] = test system: MCF7:TAM1; assay: Antitumor activity against human MCF7:TAM1 cells xenografted in athymic nude mouse assessed as tumor regression at 5 mg, sc measured after 4 weeks; assay type: functional, organism-based
Outline: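 Ovariectomized athymic female nude mice, 4–6 weeks old, carrying MCF7:TAM1 tumours established in the mammary fat pad, with E2 supplied from 1.0 cm silastic capsules implanted s.c. Dosing was 5 mg/week s.c. in sesame oil. Tumour cross-sectional area was measured weekly with calipers as (length/2)×(width/2)×π, and mean area was plotted against time in weeks.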

[16] = test system: Rattus norvegicus; assay: Induction of uterotrophic activity in Sprague-Dawley rat assessed as increase in uterine weight at 10 mg/kg, po administered for 3 days and measured after 24 hrs of last dosing by hematoxylin eosin staining based imaging analysis; assay type: functional, organism-based
Outline: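 Female Sprague-Dawley rats were dosed from day 19 of age once daily for 3 days: 10 mg/kg p.o. in 2% Tween 80/0.5% methylcellulose. EE2 (0.1 mg/kg p.o., peanut oil) was the positive control. Uteri were excised and weighed 24 h after the last dose; one half was fixed in 4% paraformaldehyde for H&E histology.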

[17] = test system: Mus musculus; assay: In vivo degradation of ERalpha in C57BL/6 mouse at 50 mg/kg, po measured after 7 hrs by Western blot analysis; assay type: functional, organism-based
Outline: (§3)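 Female C57BL/6J mice aged 9–12 weeks were dosed at 50 mg/kg p.o. in PEG 400/10% HPCD (1:9 v/v). Regimens were a single dose with sacrifice at 5 h, or 3 daily doses with sacrifice 5 h (n = 5) or 7 h (n = 6) after the last dose. Ovaries and uterus were homogenized, 20 μg protein was run by SDS-PAGE, and the blot was probed for ERα and normalized to β-actin.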

[18] = test system: Mus musculus; assay: In vivo degradation of ERalpha in C57BL/6 mouse at 50 mg/kg, po administered for 3 days and measured on day 3 by Western blot analysis; assay type: functional, organism-based; outline: as §3
[19] = target: T1, Estrogen receptor (Homo sapiens) (UniProt P03372); assay: Induction of degradation of ERalpha in human MCF7:WS8 cells at 100 nM in presence of MG-132 incubated for 24 hrs by Western blot analysis; assay type: cell-based
T1 sequence (whole entry): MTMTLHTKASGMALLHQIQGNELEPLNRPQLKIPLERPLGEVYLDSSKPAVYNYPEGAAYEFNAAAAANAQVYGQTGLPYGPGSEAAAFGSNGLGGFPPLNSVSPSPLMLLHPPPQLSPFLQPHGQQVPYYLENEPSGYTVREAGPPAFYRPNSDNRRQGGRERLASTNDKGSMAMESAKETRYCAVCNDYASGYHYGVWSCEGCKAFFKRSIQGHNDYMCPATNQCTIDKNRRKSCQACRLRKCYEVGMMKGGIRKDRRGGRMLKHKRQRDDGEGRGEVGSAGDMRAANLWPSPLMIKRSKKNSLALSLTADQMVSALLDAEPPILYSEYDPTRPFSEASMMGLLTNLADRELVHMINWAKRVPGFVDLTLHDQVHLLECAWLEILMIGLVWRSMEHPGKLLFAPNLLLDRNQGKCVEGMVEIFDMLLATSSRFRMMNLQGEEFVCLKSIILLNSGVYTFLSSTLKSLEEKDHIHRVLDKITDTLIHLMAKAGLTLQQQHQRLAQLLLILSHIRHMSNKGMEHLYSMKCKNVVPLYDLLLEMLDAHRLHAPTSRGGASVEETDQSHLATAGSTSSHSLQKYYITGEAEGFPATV

## C[C@]12CC[C@@H]3c4ccc(O)cc4C[C@@H](CCCCCCCCC[S+]([O-])CCCC(F)(F)C(F)(F)F)[C@H]3[C@@H]1CC[C@@H]2O (some centres undefined) [FULVESTRANT]
[1]
  Activity: inactive
[2]
  Activity: Active
[3]
  concentration at 0.5 h: 0.7 nM
[4]
  Activity: Active
[5]
  Emax: 48%
[6]
  Activity: Active
[7]
  pIC50: 9.22
[8]
  concentration at 0.5 h: 31.2 nM
[9]
  Activity: Active
[10]
  Emax: 66%
[11]
  concentration at 2 h: 301 nM
[12]
  Activity: Active
[13]
  concentration at 2 h: 47.4 nM
[14]
  Activity: Active
[15]
  Activity: Active

## Cc1c(-c2ccc(O)cc2)n(Cc2ccc(OCCN3CCCCCC3)cc2)c2ccc(O)cc12
[16]
  Activity: inactive

## Cc1cc(Cl)cc(C)c1C(=O)c1sc2cc(O)ccc2c1Oc1ccc(/C=C/C(=O)O)cc1
[17]
  Activity: Active
[18]
  Activity: Active
[19]
  Activity: Active
